Assay results as given in ChEMBL document CHEMBL2380219, “Physalin A induces apoptotic cell death and protective autophagy in HT1080 human fibrosarcoma cells” (J Nat Prod, 2013).
pIC50: −log10 of the molar value. Active and inactive are the calls of the source. The calls are words filed in the database; no cut-off is given here.

Key:
Assay type in all cases: functional, cell-based
[1] = system: HT-1080; assay: Induction of autophagy in human HT1080 cells assessed as upregulation of beclin 1 at 10 uM by Western blotting analysis; conditions: TDE = time-dependent effect
Summary of the method: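 HT1080 cells exposed to 10 μM for 6, 12, 18 and 24 h, then lysed in Hepes pH 7.4/Triton buffer at 4 °C for 60 min. Equal protein run on 12% SDS-PAGE, blotted to nitrocellulose, probed for beclin 1 and LC3, ECL detection. Densities taken relative to β-actin, n = 3.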

[2] = system: HT-1080; assay: Induction of apoptosis in human HT1080 cells assessed as upregulation of FAS protein expression at 10 uM pretreated with rapamycin for 1 hr prior to compound addition measured after 24 hrs by Western blotting analysis
Summary of the method: (§1)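 HT1080 cells pretreated 1 h with 1 mM 3MA or 1 nM rapamycin, then co-incubated with 10 μM for 24 h. Adherent and floating cells lysed in Hepes pH 7.4/Triton buffer. 12% SDS-PAGE, nitrocellulose, antibodies against Fas, FADD, caspase-8, caspase-3, PARP and ICAD, ECL detection. Densities normalized to β-actin; n = 3.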

[3] = system: HT-1080; assay: Induction of apoptosis in human HT1080 cells assessed as upregulation of FADD protein expression at 10 uM pretreated with rapamycin for 1 hr prior to compound addition measured after 24 hrs by Western blotting analysis; summary of the method: as §1
[4] = system: HT-1080; assay: Induction of apoptosis in human HT1080 cells assessed as change in cytochrome C expression at 10 uM after 6 to 24 hrs by Western blotting analysis
Summary of the method: (§2)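 HT1080 cells treated with 10 μM for 6, 12, 18 and 24 h. Adherent and floating cells lysed 60 min at 4 °C in Hepes pH 7.4/1% Triton X-100 buffer with phosphatase and protease inhibitors. Equal protein run on 12% SDS-PAGE, transferred to nitrocellulose, probed with specific antibodies, HRP/ECL detection. Band density normalized to β-actin; n = 3.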

[5] = system: HT-1080; assay: Cytotoxicity against human HT1080 cells assessed as growth inhibition at 10 uM pretreated with rapamycin for 1 hr prior to compound addition measured after 24 hrs by MTT assay.
Summary of the method: (§3)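 HT1080 seeded 0.8 × 10^4 cells/well. MTT 2 h at 37 °C, formazan in DMSO, A492 read. Inhibition % calculated against untreated and blank wells.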

[6] = system: HT-1080; assay: Induction of apoptosis in human HT1080 cells assessed as downregulation of ICAD at 10 uM pretreated with 3MA for 1 hr prior to compound addition measured after 24 hrs by Western blotting analysis; summary of the method: as §1
[7] = system: HT-1080; assay: Cytotoxicity against human HT1080 cells assessed as growth inhibition at 10 uM pretreated with z-LEHD-FMK for 1 hr prior to compound addition measured after 24 hrs by MTT assay; summary of the method: as §3
[8] = system: HT-1080; assay: Induction of apoptosis in human HT1080 cells assessed as appearance of cleaved procaspase-9 at 10 uM after 6 to 24 hrs by Western blotting analysis; summary of the method: as §2
[9] = system: HT-1080; assay: Induction of autophagy in human HT1080 cells assessed as upregulation of beclin 1 at 10 uM pretreated with rapamycin for 1 hr prior to compound addition measured after 24 hrs by Western blotting analysis
Summary of the method: (§4)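 HT1080 cells pretreated 1 h with 1 mM 3MA or 1 nM rapamycin, then 10 μM added for 24 h. Adherent and floating cells lysed in Hepes pH 7.4/Triton buffer. Equal protein on 12% SDS-PAGE and nitrocellulose, probed for beclin 1 and LC3, ECL detection. Normalized to β-actin, n = 3.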

[10] = system: HT-1080; assay: Induction of autophagy in human HT1080 cells assessed as conversion from LC31to LC32 at 10 uM pretreated with rapamycin for 1 hr prior to compound addition measured after 24 hrs by Western blotting analysis; summary of the method: as §4
[11] = system: HT-1080; assay: Induction of autophagy in human HT1080 cells assessed as upregulation of beclin 1 at 10 uM pretreated with 3MA for 1 hr prior to compound addition measured after 24 hrs by Western blotting analysis; summary of the method: as §4
[12] = system: HT-1080; assay: Cytotoxicity against human HT1080 cells assessed as growth inhibition after 24 hrs by MTT assay; conditions: HT-1080, 24 h
[13] = system: HT-1080; assay: Induction of apoptosis in human HT1080 cells assessed as increase in PARP cleavage at 10 uM pretreated with rapamycin for 1 hr prior to compound addition measured after 24 hrs by Western blotting analysis; summary of the method: as §1
[14] = system: HT-1080; assay: Induction of apoptosis in human HT1080 cells assessed as downregulation of ICAD at 10 uM after 6 to 24 hrs by Western blotting analysis; summary of the method: as §2
[15] = system: A375-S2; assay: Cytotoxicity against human A375-S2 cells assessed as growth inhibition after 24 hrs by MTT assay
Summary of the method: (§5)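 Seeded 0.8 × 10^4 cells/well, cultured 24 h, then exposed to 0, 10, 20, 40 or 80 μM for 24 h (DMSO <0.05%) in RPMI 1640 or MEM with 10% FBS. Adherent lines rinsed with PBS, given MTT 2 h at 37 °C. Suspension lines (U937, HL60) given MTT 2 h, then centrifuged. Formazan dissolved in DMSO, A492 read. Inhibition % = (control − sample)/(control − blank) × 100.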

[16] = system: HT-1080; assay: Induction of apoptosis in human HT1080 cells assessed as change in procaspase-9 expression level at 10 uM after 6 to 24 hrs by Western blotting analysis; summary of the method: as §2
[17] = system: HT-1080; assay: Induction of apoptosis in human HT1080 cells assessed as procaspase-3 cleavage at 10 uM by Western blotting analysis; conditions: TDE = time-dependent effect
[18] = system: HT-1080; assay: Cytotoxicity against human HT1080 cells assessed as growth inhibition at 10 uM pretreated with z-DEVD-FMK for 1 hr prior to compound addition measured after 24 hrs by MTT assay; summary of the method: as §3
[19] = system: HT-1080; assay: Induction of apoptosis in human HT1080 cells assessed as upregulation of FAS protein expression at 10 uM pretreated with 3MA for 1 hr prior to compound addition measured after 24 hrs by Western blotting analysis; summary of the method: as §1
[20] = system: HT-1080; assay: Induction of apoptosis in human HT1080 cells assessed as procaspase-8 cleavage at 10 uM by Western blotting analysis; conditions: TDE = time-dependent effect
[21] = system: HT-1080; assay: Induction of apoptosis in human HT1080 cells assessed as increase in FADD protein expression at 10 uM after 6 to 24 hrs by Western blotting analysis; summary of the method: as §2
[22] = system: HT-1080; assay: Cytotoxicity against human HT1080 cells assessed as growth inhibition after 12 to 72 hrs by MTT assay
[23] = system: HT-1080; assay: Induction of apoptosis in human HT1080 cells assessed as appearance of membrane blebbing at 10 uM after 24 hrs by acridine orange staining-based fluorescence microscopic analysis
Summary of the method: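 HT1080 cells, 2 × 10^4/well, cultured 24 h, then exposed to 10 μM for 24 h. Stained with acridine orange 20 μg/mL for 15 min in the dark and examined by fluorescence microscopy at 200×.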

[24] = system: HepG2; assay: Cytotoxicity against human HepG2 cells assessed as growth inhibition after 24 hrs by MTT assay; summary of the method: as §5
[25] = system: HT-1080; assay: Induction of autophagy in human HT1080 cells at 10 uM by MDC staining-based FACS flow cytometric analysis; conditions: TDE = time-dependent effect
Summary of the method: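 HT1080 cells (3 × 10^5 per flask, grown 24 h) exposed to 10 μM for 12, 24 and 36 h. Cells collected and stained with 0.05 mM MDC at 37 °C for 1 h. MDC-positive ratio measured by flow cytometry, n = 3.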

For `C=C1C(=O)O[C@@H]2C[C@@]1(C)[C@@H]1C(=O)[C@]3(O)O[C@]14[C@@]2(C)OC(=O)[C@@]4(O)CC[C@H]1[C@H]3[C@H](O)C=C2CC=CC(=O)[C@@]21C` [PHYSALIN A], the Activity [1] was “tde”, the Activity [2] was “inactive” and the Activity [3] was “inactive”. The Activity [4] was “inactive”, the “growth inhibition (GI)” value [5] was “inactive” and the Activity [6] was “Active”. The “growth inhibition (GI)” value [7] was “inactive”, the Activity [8] was “inactive” and the Activity [9] was “Active”. For the same compound, the Activity [10] was “Active”, the Activity [11] was “inactive” and the pIC50 [12] was 4.97. The Activity [13] was “inactive”, the Activity [14] was “Active” and the “growth inhibition (GI)” value [15] was “Dose-dependent effect”. For the same compound, the Activity [16] was “inactive”, the Activity [17] was “tde” and the “growth inhibition (GI)” value [18] was “Active”. For the same compound, the Activity [19] was “Active”, the Activity [20] was “tde” and the Activity [21] was “Active”. For the same compound, the “growth inhibition (GI)” value [22] was “Dose-dependent effect”, the Activity [23] was “Active” and the “growth inhibition (GI)” value [24] was “Dose-dependent effect”. For the same compound, the Activity [25] was “tde”.
